Experimental findings from ChEMBL document CHEMBL1146104, “Synthesis and transdermal penetration-enhancing activity of carbonic and carbamic acid esters--comparison with transkarbam 12” (Bioorg Med Chem Lett, 2006) are described below.

Holding throughout (assay type): ADME, organism-based
Common to all, as to settings: pig

The species named for data set [1] is Sus scrofa. In words: Enhancement of theophylline transdermal penetration through porcine ear skin using Franz diffusion cell in isopropylmyristate medium relative to control. The procedure, abridged:
(§1)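 Theophylline permeation from donor samples with and without enhancer (control lacks enhancer); acceptor-phase theophylline quantified by HPLC. Cumulative amounts (μg/cm2) plotted against time to derive flux (μg/cm2/h). Value is the enhancement ratio: flux with enhancer divided by flux of control. Significance p < 0.05 versus control.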

For data set [2], the species on record is Sus scrofa. In words: Enhancement of theophylline transdermal penetration through porcine ear skin using Franz diffusion cell in water medium relative to control. The method in brief: as §1
For data set [3], the species on record is Sus scrofa. In words: Enhancement of theophylline transdermal penetration through porcine ear skin using Franz diffusion cell in propylene glycol/water medium relative to control. The method in brief: as §1

For the molecule `CCCCCCCCCCCCOC(=O)CCCCCNC(=O)OCCCCCC(=O)OCCCCCCCCCCCC`, the Ratio is given as 1.29 in the data set filed under Sus scrofa [1], 2.27 in the data set listed under Sus scrofa [2] and 2.63 in the data set listed under Sus scrofa [3].

For `CCCCCCCCCCCCNC(=O)CCCCCOC(=O)OCCCCCC(=O)NCCCCCCCCCCCC`, the Ratio in the data set listed under Sus scrofa [1] is given as 1.23; in the data set listed under Sus scrofa [2], 0.91; in the data set listed under Sus scrofa [3], 3.29.

Turning to `CCCCCCCCCCNC(=O)CCCCCOC(=O)OCC`, the Ratio came to 1.75 in the data set listed under Sus scrofa [1], 3.37 in the data set filed under Sus scrofa [2] and 1.36 in the data set listed under Sus scrofa [3].

Consider `CCCCCCCCCCCCOC(=O)CCCCCOC(=O)OCCCCCC(=O)OCCCCCCCCCCCC`, for which the figures for the Ratio in the data set listed under Sus scrofa [1], in the data set filed under Sus scrofa [2] and in the data set filed under Sus scrofa [3] were 1.39, 1.76 and 3.7, respectively.

Take `CCCCCCCCCCCCNC(=O)CCC(C)OC(=O)OCCCCCCCCCCCC` (configuration not stated): the Ratio amounted to 1.15 in the data set listed under Sus scrofa [1], 1.7 in the data set filed under Sus scrofa [2] and 1.11 in the data set listed under Sus scrofa [3].

Consider `CCCCCCCCCCCCOC(=O)CCCCCOC(=O)OCC`, for which the Ratio in the data set listed under Sus scrofa [1] was 1.07; in the data set filed under Sus scrofa [2], 2.4; in the data set filed under Sus scrofa [3], 2.13.

For the molecule `CCCCCCCCCCCCNC(=O)CCC(C)OC(=O)OCC` (configuration not stated), the Ratio is reported as 1.77 in the data set listed under Sus scrofa [1], 1.48 in the data set filed under Sus scrofa [2] and 1.45 in the data set filed under Sus scrofa [3].

On to `CCCCCCCCCCCCOC(=O)CCCCCOC(=O)OCCCCCCCCCCCC`, for which the Ratio is given as 1.29 in the data set listed under Sus scrofa [1], 2.49 in the data set filed under Sus scrofa [2] and 1.13 in the data set filed under Sus scrofa [3].

Consider `CCCCCCCCCCCCOC(=O)CCCCCCOC(=O)NCCCCCC(=O)OCCCCCCCCCCCC`, for which the Ratio is on record as 1.07 in the data set filed under Sus scrofa [1], 1.22 in the data set filed under Sus scrofa [2] and 1.02 in the data set listed under Sus scrofa [3].

Consider `CCCCCCCCCCCCOC(=O)OCCCCCC(=O)NCCCCCCCCCC`, for which the results for the Ratio in the data set filed under Sus scrofa [1], in the data set filed under Sus scrofa [2] and in the data set filed under Sus scrofa [3] were 1.48, 1.13 and 2.66, respectively.

Take `CCCCCCCCCCCCOC(=O)CCCCCNC(=O)OCCCCCCCCCCCC`: the Ratio in the data set filed under Sus scrofa [1] is listed as 0.57; in the data set filed under Sus scrofa [2] it was 0.77; in the data set filed under Sus scrofa [3], 0.47.

On to `CCCCCCCCCCCCOC(=O)CCCCCNC(=O)OCC`, for which the Ratio in the data set filed under Sus scrofa [1] is 1.01; in the data set listed under Sus scrofa [2], 1.83; in the data set listed under Sus scrofa [3], 1.52.

For the molecule `CCCCCCCCCCCCOC(=O)CCCCCCOC(=O)OCCCCCC(=O)OCCCCCCCCCCCC`, the Ratio was found to be 1.49 in the data set listed under Sus scrofa [1], 0.8 in the data set listed under Sus scrofa [2] and 1.24 in the data set listed under Sus scrofa [3].

As for `CCCCCCCCCCCCOC(=O)CCCCCN.CCCCCCCCCCCCOC(=O)CCCCCNC(=O)O` [TRANSKARBAM 12], the Ratio is 6.56 in the data set listed under Sus scrofa [1], 1.9 in the data set listed under Sus scrofa [2] and 22.8 in the data set filed under Sus scrofa [3].
